Results reported in ChEMBL document CHEMBL1147677, “Synthesis and biological evaluation of glycosidase inhibitors: gem-difluoromethylenated nojirimycin analogues” (J Med Chem, 2006).

How the values were obtained:
[1] = Inhibition of yeast alpha glucosidase at pH 6.8; parameters: species or system Saccharomyces cerevisiae
Outline: (§1)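 Nitrophenyl glycoside substrate hydrolysis in 0.1 M sodium phosphate, pH 6.8, 25 °C. Seven cuvettes hold a fixed inhibitor concentration and seven hold none, each across varying substrate levels. The reaction is started with diluted enzyme, and 4- or 2-nitrophenol release is followed at 400 nm for 2 min. Ki = [I]/(KM′/KM − 1) from KM with and without inhibitor.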

[2] = molecular target: T1, Tissue alpha-L-fucosidase (Bos taurus, UniProt Q2KIM0); assay: Inhibition of bovine kidney alpha fucosidase at pH 6.8; outline: as §1
T1 sequence (Q2KIM0 whole entry): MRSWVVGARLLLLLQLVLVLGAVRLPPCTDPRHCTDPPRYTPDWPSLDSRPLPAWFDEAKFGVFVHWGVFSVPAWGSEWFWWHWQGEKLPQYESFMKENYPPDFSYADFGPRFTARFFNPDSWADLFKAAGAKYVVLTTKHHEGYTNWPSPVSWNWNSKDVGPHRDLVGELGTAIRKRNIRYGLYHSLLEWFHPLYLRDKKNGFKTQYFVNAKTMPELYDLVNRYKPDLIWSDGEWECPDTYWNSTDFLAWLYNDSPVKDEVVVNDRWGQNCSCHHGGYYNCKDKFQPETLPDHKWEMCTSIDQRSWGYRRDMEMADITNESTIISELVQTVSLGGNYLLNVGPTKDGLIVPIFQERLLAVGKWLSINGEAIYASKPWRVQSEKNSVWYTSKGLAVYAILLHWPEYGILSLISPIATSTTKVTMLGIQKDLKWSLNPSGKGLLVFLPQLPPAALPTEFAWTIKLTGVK

[3] = molecular target: T2, Tissue alpha-L-fucosidase (Homo sapiens, UniProt P04066); assay: Inhibition of human placenta alpha fucosidase at pH 6.8; outline: as §1
T2 sequence (P04066 whole entry): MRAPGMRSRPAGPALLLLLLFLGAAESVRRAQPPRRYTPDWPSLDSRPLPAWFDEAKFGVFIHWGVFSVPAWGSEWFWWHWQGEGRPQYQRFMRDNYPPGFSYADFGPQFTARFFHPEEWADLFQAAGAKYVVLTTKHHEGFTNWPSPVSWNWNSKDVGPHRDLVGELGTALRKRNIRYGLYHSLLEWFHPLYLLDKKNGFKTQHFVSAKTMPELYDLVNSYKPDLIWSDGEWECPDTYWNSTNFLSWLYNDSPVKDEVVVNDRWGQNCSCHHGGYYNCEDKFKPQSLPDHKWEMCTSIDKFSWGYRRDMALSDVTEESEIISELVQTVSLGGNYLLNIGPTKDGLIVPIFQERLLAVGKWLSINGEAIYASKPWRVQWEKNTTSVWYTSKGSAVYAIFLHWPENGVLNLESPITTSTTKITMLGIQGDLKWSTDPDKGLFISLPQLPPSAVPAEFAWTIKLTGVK

Alpha-galactosidase = Alpha-galactosidase (Coffea arabica, UniProt Q5DUH8); assay: Inhibition of green coffee beans alpha galactosidase at pH 6.8; outline: as §1
[4] = Dissociation constant, pKa of the compound; format: physicochemical

Alpha-galactosidase, sequence (Q5DUH8 whole entry): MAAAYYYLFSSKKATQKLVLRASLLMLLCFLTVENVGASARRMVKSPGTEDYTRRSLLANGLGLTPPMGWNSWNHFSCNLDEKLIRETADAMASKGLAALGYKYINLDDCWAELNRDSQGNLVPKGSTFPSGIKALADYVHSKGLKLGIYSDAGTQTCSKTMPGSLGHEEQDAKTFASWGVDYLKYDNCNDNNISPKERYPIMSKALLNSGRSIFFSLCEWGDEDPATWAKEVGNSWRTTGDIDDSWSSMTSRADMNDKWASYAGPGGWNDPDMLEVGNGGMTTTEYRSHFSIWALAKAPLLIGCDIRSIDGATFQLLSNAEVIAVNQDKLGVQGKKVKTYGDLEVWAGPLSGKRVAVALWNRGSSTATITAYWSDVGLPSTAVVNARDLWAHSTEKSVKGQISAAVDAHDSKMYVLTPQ

SMILES | Ki [1] [µM] | Ki [2] [µM] | Ki [3] [µM] | Ki (Alpha-galactosidase) [µM] | pKa [4]
C[C@@H]1NC[C@@H](O)[C@H](O)C1(F)F | > 1000 | 570 | 250 | > 1000 | –
OC[C@H]1NC[C@@H](O)[C@@H](O)C1(F)F | – | – | – | – | 5.3
C[C@H]1NC[C@H](O)[C@@H](O)C1(F)F | > 1000 | > 1000 | > 1000 | > 1000 | –
